We go through 6 molecules from ChEMBL document CHEMBL1122206, “Use of adenine nucleotide derivatives to assess the potential of exo-active-site-directed reagents as species- or isozyme-specific enzyme inactivators. 5. Interactions of adenosine 5'-triphosphate derivatives with rat pyruvate kinases, Escherichia coli thymidine kinase, and yeast and rat …” (1982).

The target of assay [1] is T1, Hexokinase-2 (Rattus norvegicus) (UniProt P27881).
T1 sequence (whole entry): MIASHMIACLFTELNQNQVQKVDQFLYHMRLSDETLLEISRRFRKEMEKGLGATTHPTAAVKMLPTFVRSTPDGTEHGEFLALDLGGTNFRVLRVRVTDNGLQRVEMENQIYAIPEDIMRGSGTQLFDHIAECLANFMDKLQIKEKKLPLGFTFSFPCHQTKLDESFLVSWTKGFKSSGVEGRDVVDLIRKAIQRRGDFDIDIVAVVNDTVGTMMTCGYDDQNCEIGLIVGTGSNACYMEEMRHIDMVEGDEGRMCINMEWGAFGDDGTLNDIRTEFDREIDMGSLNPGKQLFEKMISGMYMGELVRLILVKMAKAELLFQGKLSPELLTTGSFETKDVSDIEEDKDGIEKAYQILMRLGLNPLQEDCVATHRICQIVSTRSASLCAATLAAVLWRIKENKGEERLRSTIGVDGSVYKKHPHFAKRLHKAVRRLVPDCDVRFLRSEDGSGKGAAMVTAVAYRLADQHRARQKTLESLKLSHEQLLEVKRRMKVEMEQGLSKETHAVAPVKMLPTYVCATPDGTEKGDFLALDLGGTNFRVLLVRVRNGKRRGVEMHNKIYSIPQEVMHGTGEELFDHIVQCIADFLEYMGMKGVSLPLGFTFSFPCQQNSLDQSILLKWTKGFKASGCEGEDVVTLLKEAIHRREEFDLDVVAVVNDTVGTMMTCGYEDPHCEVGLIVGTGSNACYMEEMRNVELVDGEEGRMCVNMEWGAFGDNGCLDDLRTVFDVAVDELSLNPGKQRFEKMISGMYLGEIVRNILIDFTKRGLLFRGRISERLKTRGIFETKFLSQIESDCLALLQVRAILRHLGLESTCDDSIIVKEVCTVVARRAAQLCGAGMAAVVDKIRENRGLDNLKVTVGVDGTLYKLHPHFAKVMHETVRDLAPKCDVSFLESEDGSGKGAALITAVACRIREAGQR
Nature of the assay: Substrate activity against Rat hexokinase II as 1:1 Mg complex at 5.0 mM. Summed up:
(§1)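 Hexokinase activity read at 22 °C as A340 change, coupled to glucose-6-phosphate dehydrogenase, in 0.05 M Tris-HCl pH 7.6 with 6.6 mM MgCl2, 10 mM α-D-glucose and 0.93 mM NADP. Donor was 5.0 mM MgATP derivative (1:1 Mg complex) in place of ATP. Yeast HK was isoelectric-focused. Rat HK I and III came from electrofocused liver extract, HK II from dialysed muscle extract.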

The target of assay [2] is T2, Hexokinase-1 (Rattus norvegicus) (UniProt P05708).
T2 sequence (whole entry): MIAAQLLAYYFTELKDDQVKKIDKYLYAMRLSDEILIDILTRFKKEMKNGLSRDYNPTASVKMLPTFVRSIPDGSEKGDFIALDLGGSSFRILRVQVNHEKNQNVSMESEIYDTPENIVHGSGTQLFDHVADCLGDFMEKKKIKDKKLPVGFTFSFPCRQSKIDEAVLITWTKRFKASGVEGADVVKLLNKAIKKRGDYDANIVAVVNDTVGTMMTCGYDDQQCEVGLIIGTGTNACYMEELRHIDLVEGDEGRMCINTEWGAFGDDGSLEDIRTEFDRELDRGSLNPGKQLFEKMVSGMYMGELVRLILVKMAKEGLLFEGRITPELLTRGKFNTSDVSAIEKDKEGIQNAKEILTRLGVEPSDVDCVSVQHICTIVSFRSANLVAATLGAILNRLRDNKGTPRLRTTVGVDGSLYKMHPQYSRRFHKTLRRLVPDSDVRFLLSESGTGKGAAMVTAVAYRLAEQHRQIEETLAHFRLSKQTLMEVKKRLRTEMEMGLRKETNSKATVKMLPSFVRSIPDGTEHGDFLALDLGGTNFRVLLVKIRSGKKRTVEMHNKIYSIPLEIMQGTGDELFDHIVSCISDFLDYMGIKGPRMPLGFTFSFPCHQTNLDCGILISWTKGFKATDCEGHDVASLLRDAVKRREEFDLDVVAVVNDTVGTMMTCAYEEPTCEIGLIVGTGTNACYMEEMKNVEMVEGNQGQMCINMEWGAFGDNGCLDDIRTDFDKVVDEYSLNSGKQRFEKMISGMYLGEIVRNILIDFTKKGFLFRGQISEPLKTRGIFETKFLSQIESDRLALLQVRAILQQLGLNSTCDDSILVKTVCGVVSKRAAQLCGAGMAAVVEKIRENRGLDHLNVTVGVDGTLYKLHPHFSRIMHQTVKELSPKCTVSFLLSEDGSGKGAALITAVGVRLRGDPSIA
As to the kind of experiment: Substrate activity for rat hexokinase I as 1:1 Mg complex at 5.0 mM. Summed up:
as §1

For assay [3], the target named is T3, Hexokinase-3 (Rattus norvegicus) (UniProt P27926).
T3 sequence (whole entry): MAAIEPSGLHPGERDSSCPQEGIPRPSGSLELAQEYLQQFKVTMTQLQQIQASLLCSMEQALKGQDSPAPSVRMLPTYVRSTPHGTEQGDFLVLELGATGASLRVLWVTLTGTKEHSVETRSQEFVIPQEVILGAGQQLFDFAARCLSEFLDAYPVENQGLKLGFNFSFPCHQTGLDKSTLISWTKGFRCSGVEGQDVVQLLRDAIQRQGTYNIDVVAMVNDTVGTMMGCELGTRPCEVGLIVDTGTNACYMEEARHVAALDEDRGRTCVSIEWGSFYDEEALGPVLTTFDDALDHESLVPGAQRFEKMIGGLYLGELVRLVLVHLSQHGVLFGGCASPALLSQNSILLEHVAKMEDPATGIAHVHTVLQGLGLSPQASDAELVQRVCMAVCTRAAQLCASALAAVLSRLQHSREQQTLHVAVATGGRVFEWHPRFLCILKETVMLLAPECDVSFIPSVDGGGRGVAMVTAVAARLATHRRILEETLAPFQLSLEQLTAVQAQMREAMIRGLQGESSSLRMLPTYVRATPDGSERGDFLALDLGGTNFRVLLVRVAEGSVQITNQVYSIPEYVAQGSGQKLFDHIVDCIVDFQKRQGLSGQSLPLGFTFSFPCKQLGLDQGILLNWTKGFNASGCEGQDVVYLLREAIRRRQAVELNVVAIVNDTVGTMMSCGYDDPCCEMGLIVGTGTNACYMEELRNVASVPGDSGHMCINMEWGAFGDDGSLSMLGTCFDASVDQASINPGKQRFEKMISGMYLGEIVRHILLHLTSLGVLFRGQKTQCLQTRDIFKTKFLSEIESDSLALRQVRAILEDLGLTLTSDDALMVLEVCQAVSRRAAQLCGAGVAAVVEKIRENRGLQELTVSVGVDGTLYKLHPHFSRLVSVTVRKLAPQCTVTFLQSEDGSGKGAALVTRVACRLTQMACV
As to the kind of experiment: Substrate activity for rat hexokinase III as 1:1 Mg complex at 5.0 mM. A digest of the protocol: as §1

Assay [4] relates to Saccharomyces cerevisiae. As to the kind of experiment: Substrate activity against yeast hexokinase as 1:1 Mg complexes at 5.0 mM. Summed up: as §1
Assay [5] in a line: Tested for the velocity of 2.8 mM compound relative to that of 2.8 mM MgATP in the assay. Summed up:
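E. coli TK substrate test. 0.5 h after adding inhibitor, the mixture was diluted to 2.8 mM derivative in thymidine assay medium without ATP and with 1.42 mM MnCl2. Incubated 15 min at 37 °C, in the linear range. [14C]TMP formed was compared with that from 2.8 mM ATP under the same conditions.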

Assay [6] has as its target T1, Hexokinase-2 (Rattus norvegicus). Nature of the assay: Time dependent inhibition of hexokinase 2 activity after 6 h, at 5 mM compound.
Assay [7] deals with T3, Hexokinase-3 (Rattus norvegicus). As to the kind of experiment: Time dependent inhibition of Hexokinase type III activity after 6 h, at 22 degrees celsius, at 5 mM.
The target in assay [8] is T2, Hexokinase-1 (Rattus norvegicus). Nature of the assay: Time dependent inhibition of Hexokinase type I activity after 6 h, at 22 degrees celsius, at 5 mM compound.
Assay [9] concerns the target Thymidine kinase (Escherichia coli) (UniProt P23331). As to the kind of experiment: Compound was tested for the initial inhibition of thymidine kinase by 1.4 mM compound in the presence of 5.7 mM ATP.
Assay [10] has the same target. Nature of the assay: Compound was tested for the loss of thymidine kinase activity from Escherichia coli after 6 hr at 0 degrees C at 10 mM.
The subject of assay [11] is Saccharomyces cerevisiae. Nature of the assay: Compound was tested for time dependent inhibition of hexokinase activity after 6 hr, at 22 degrees celsius, with 5 mM ATP derivative in yeast hexokinase.
Assay [12] is described as follows: Substrate concentration for half maximal velocity was reported for yeast hexokinase. A digest of the protocol:
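Coupled glucose-6-phosphate dehydrogenase/NADP assay: A340 rate at 22 °C in 0.05 M Tris-HCl pH 7.6 with 6.6 mM MgCl2, 10 mM α-D-glucose and 0.93 mM NADP, nucleotide varied. KM was taken from linear double-reciprocal plots. Rat HK I and III came from electrofocused, dialysed liver extract, HK II from dialysed muscle extract, and yeast HK was isoelectric-focused.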

Assay [13] is described as follows: Compound was tested for substrate constants with yeast hexokinase. Maximal velocity Vmax was reported. Summed up:
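Hexokinase KM and Vmax taken from linear double-reciprocal plots of initial velocity vs. nucleotide level. Assays at 22 °C, coupled to glucose-6-phosphate dehydrogenase (A340), in 0.05 M Tris-HCl pH 7.6 with 6.6 mM MgCl2, 10 mM glucose and 0.93 mM NADP. Yeast HK was isoelectric-focused. Rat HK I and III came from liver, HK II from muscle (male Sprague-Dawley).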

The target of assay [14] is Thymidine kinase (Escherichia coli) (UniProt P23331). As to the kind of experiment: Compound was tested for the initial inhibition of thymidine kinase by 1.4 mM compound in the presence of 5.7 mM ATP in Escherichia coli.
The target is the same in assay [15]. As to the kind of experiment: Compound was tested for the lose of thymidine kinase activity after 6 hr, at 0 degrees celsius, with 10 mM ATP derivative. values were expressed in percent.
In assay [16] the target is T3, Hexokinase-3 (Rattus norvegicus). As to the kind of experiment: Time dependent inhibition of Hexokinase type III activity after 6 hr, at 22 degrees celsius, at 5 mM compound.
Assay [17] has as its system Saccharomyces cerevisiae. Nature of the assay: Time dependent inhibition of hexokinase activity after 6 hr, at 22 degrees celsius, with 5 mM ATP derivative in yeast.
The subject of assay [18] is Saccharomyces cerevisiae. As to the kind of experiment: Compound was tested for time dependent inhibition of hexokinase activity after 6 h at 22 degrees celsius, with 5 mM compound in yeast hexokinase.

SMILES strings stand for the structures. A value given as a limit tells only on which side of the number the result lay.

Chain of Thymidine kinase (Escherichia coli) (P23331 whole entry, looked up): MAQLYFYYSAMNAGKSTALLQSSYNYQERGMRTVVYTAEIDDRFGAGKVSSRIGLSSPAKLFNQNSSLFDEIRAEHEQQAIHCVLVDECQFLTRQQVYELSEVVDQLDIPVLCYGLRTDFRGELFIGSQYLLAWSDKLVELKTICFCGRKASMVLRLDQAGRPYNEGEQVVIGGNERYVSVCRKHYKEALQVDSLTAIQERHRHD

`O=C(CI)NCCCCCC(=O)NCCCCCCNc1ncnc2c1ncn2[C@@H]1O[C@H](COP(=O)(O)OP(=O)(O)OP(=O)(O)O)[C@@H](O)[C@H]1O`: the Relative velocity in [1] is 0.63; in assay [2] it was 1.25; in assay [3], 1.37; in the assay on Saccharomyces cerevisiae [4] it was 1.02. For the same molecule, the Velocity in assay [5] worked out at 37%. Further, the inhibition in [6] was 0%; in [7], 0%; in assay [8], 0%; in [9], 8%; in assay [10] it was 0%; in the assay with Saccharomyces cerevisiae [11] it was 0%.
As to `CN(CCCCN(C)c1ncnc2c1ncn2[C@@H]1O[C@H](COP(=O)(O)OP(=O)(O)OP(=O)(O)O)[C@@H](O)[C@H]1O)C(=O)CCCCCNC(=O)OCc1ccccc1`, the Km in assay [12] was 300 µM. In addition, in [13], the Vmax was determined as 75%.
`CN(CCCCCCN(C)c1ncnc2c1ncn2[C@@H]1O[C@H](COP(=O)(O)OP(=O)(O)OP(=O)(O)O)[C@@H](O)[C@H]1O)C(=O)CCCCCCNC(=O)CI`: the Relative velocity in assay [1] amounted to 0.85; in assay [2], 1.66; in [3], 2.06; with Saccharomyces cerevisiae [4], 0.94. The molecule further gave a Velocity in [5] of 57%. Further, the inhibition in assay [6] amounted to 0%; in [8], 0%; in assay [14], 16%; in the assay with Saccharomyces cerevisiae [11], 0%; in assay [15], 0%.
For the molecule `O=C(CI)NCCCCCNc1ncnc2c1ncn2[C@@H]1O[C@H](COP(=O)(O)OP(=O)(O)OP(=O)(O)O)[C@@H](O)[C@H]1O`, the Relative velocity in assay [1] was found to be 0.6; in [2] it was 0.92; in [3], 1.31; with Saccharomyces cerevisiae [4], 0.75. The same molecule registered a Velocity in assay [5] of 13%. Further, the inhibition in [16] came to 0%; in assay [9], 26%; in the assay on Saccharomyces cerevisiae [17], 0%; in assay [10] it was 0%.
Turning to `O=C(CI)NCCCCCC(=O)NCCCNc1ncnc2c1ncn2[C@@H]1O[C@H](COP(=O)(O)OP(=O)(O)OP(=O)(O)O)[C@@H](O)[C@H]1O`, the Relative velocity in assay [1] stood at 0.57; in assay [2], 0.79; in [3] it was 1.04; in the assay with Saccharomyces cerevisiae [4] it was 1.06. In addition, the Velocity in assay [5] was more than 39%. For the same molecule, the inhibition is 0% in assay [7]; 0% in assay [8]; 13% in assay [9]; 0% in the assay with Saccharomyces cerevisiae [17]; 74% in assay [10].
For `NC(=O)CI.Nc1ncnc2c1ncn2[C@@H]1O[C@H](COP(=O)(O)OP(=O)(O)OP(=O)(O)O)[C@@H](O)[C@H]1O`, the inhibition amounted to 7% in [6], 0% in [7], 5% in assay [8] and 0% in the assay with Saccharomyces cerevisiae [18].

One may read the inhibition as how much of the control response was suppressed. For orientation: Km means the concentration of substrate that gives half-maximal velocity.
